Laboratory results taken from ChEMBL document CHEMBL3804761, “Synthesis of a stable and orally bioavailable englerin analogue” (Bioorg Med Chem Lett, 2016).

Experiments:
Assay type in all cases: functional
[1] = Growth inhibition of human SW620 cells assessed as cell growth at 10 uM incubated for 48 hrs by sulforhodamine B assay relative to control; settings: SW-620, 48 h, read-out: Activity
In short: (§1)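 Run in the standard NCI 60-cell-line screen. Cells were exposed to drug for two days, and the read-out was sulforhodamine B staining. Compound was tested at a single final concentration of 10 µM in every line, and results are reported as growth percent.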

[2] = Growth inhibition of human SF268 cells assessed as cell growth at 10 uM incubated for 48 hrs by sulforhodamine B assay relative to control; settings: SF-268, 48 h, read-out: Activity; in short: as §1
[3] = Growth inhibition of human SNB19 cells assessed as cell growth at 10 uM incubated for 48 hrs by sulforhodamine B assay relative to control; settings: SNB-19, 48 h, read-out: Activity; in short: as §1
M14 = assay: Growth inhibition of human M14 cells assessed as cell growth at 10 uM incubated for 48 hrs by sulforhodamine B assay relative to control; settings: M14, 48 h, read-out: Activity; in short: as §1
SK-MEL-5 = assay: Growth inhibition of human SK-MEL-5 cells assessed as cell growth at 10 uM incubated for 48 hrs by sulforhodamine B assay relative to control; settings: SK-MEL-5, 48 h, read-out: Activity; in short: as §1
[4] = Growth inhibition of human OVCAR5 cells assessed as cell growth at 10 uM incubated for 48 hrs by sulforhodamine B assay relative to control; settings: OVCAR-5, 48 h, read-out: Activity; in short: as §1
ACHN [5] = assay: Growth inhibition of human ACHN cells assessed as cell growth at 10 uM incubated for 48 hrs by sulforhodamine B assay relative to control; settings: read-out: Activity; in short: as §1
[6] = Growth inhibition of human PC3 cells assessed as cell growth at 10 uM incubated for 48 hrs by sulforhodamine B assay relative to control; settings: PC-3, 48 h, read-out: Activity; in short: as §1
[7] = Growth inhibition of human DU145 cells assessed as cell growth at 10 uM incubated for 48 hrs by sulforhodamine B assay relative to control; settings: DU-145, 48 h, read-out: Activity; in short: as §1
[8] = Growth inhibition of human RXF393 cells assessed as cell growth at 10 uM incubated for 48 hrs by sulforhodamine B assay relative to control; settings: RXF 393, 48 h, read-out: Activity; in short: as §1
[9] = Growth inhibition of human MOLT4 cells incubated for 48 hrs by sulforhodamine B assay; settings: MOLT-4, 48 h; for TGI: read-out: pTGI (converted)
In short: (§2)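 NCI 60-cell-line panel, standard protocol. Cells exposed to compound for two days, growth read by sulforhodamine B staining. Tested at five 10-fold dilutions, top concentration 100 µM, to give dose-response curves.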

[10] = Growth inhibition of human HOP92 cells incubated for 48 hrs by sulforhodamine B assay; settings: HOP-92, 48 h; for TGI: read-out: pTGI (converted); in short: as §2
NCI-H460 = assay: Growth inhibition of human NCI-H460 cells incubated for 48 hrs by sulforhodamine B assay; settings: NCI-H460, 48 h; for CC50: read-out: pLC50 (the source's name) (converted); for TGI: read-out: pTGI (converted); in short: as §2
[11] = Growth inhibition of human COLO205 cells incubated for 48 hrs by sulforhodamine B assay; settings: COLO 205, 48 h; for CC50: read-out: pLC50 (the source's name) (converted); for TGI: read-out: pTGI (converted); in short: as §2
[12] = Growth inhibition of human HCC2998 cells incubated for 48 hrs by sulforhodamine B assay; settings: HCC 2998, 48 h; for TGI: read-out: pTGI (converted); in short: as §2
[13] = Growth inhibition of human HCT116 cells incubated for 48 hrs by sulforhodamine B assay; settings: HCT-116, 48 h; for TGI: read-out: pTGI (converted); in short: as §2
[14] = Growth inhibition of human HCT15 cells incubated for 48 hrs by sulforhodamine B assay; settings: HCT-15, 48 h; for TGI: read-out: pTGI (converted); in short: as §2
KM12 = assay: Growth inhibition of human KM12 cells incubated for 48 hrs by sulforhodamine B assay; settings: KM12, 48 h; for TGI: read-out: pTGI (converted); in short: as §2
SK-MEL-28 = assay: Growth inhibition of human SK-MEL-28 cells incubated for 48 hrs by sulforhodamine B assay; settings: SK-MEL-28, 48 h; for TGI: read-out: pTGI (converted); in short: as §2
[15] = Growth inhibition of human UACC62 cells incubated for 48 hrs by sulforhodamine B assay; settings: UACC-62, 48 h; for TGI: read-out: pTGI (converted)
In short: (§3)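 Tested in the standard NCI 60-cell-line protocol with two-day drug exposure and a sulforhodamine B endpoint. Compounds were first screened at a single final concentration of 10 µM, reported as growth percent. They were then run as five 10-fold dilutions starting from a high concentration of 100 µM to give dose-response curves.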

[16] = Growth inhibition of human OVCAR3 cells incubated for 48 hrs by sulforhodamine B assay; settings: OVCAR-3, 48 h; for TGI: read-out: pTGI (converted); in short: as §2
NCI/ADR-RES = assay: Growth inhibition of human NCI/ADR-RES cells incubated for 48 hrs by sulforhodamine B assay; settings: for TGI: read-out: pTGI (converted); in short: as §2
786-0 = assay: Growth inhibition of human 786-0 cells incubated for 48 hrs by sulforhodamine B assay; settings: 786-0, 48 h; for TGI: read-out: pTGI (converted); in short: as §2
A498 = assay: Growth inhibition of human A498 cells incubated for 48 hrs by sulforhodamine B assay; settings: A498, 48 h; for TGI: read-out: pTGI (converted)
ACHN [17] = assay: Growth inhibition of human ACHN cells incubated for 48 hrs by sulforhodamine B assay; settings: for TGI: read-out: pTGI (converted); in short: as §2
[18] = Growth inhibition of human UO31 cells incubated for 48 hrs by sulforhodamine B assay; settings: UO-31, 48 h; for CC50: read-out: pLC50 (the source's name) (converted); for TGI: read-out: pTGI (converted); in short: as §3
K562 = assay: Growth inhibition of human K562 cells incubated for 48 hrs by sulforhodamine B assay; settings: K562, 48 h; in short: as §2
NCI-H522 = assay: Growth inhibition of human NCI-H522 cells assessed as cell growth at 10 uM incubated for 48 hrs by sulforhodamine B assay relative to control; settings: NCI-H522, 48 h, read-out: Activity; in short: as §1
[19] = Growth inhibition of human HL-60(TB) cells assessed as cell growth at 10 uM incubated for 48 hrs by sulforhodamine B assay relative to control; settings: HL-60, 48 h, read-out: Activity
In short: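 Single-dose screen in the NCI 60-cell-line panel at one final concentration of 10 µM. Two-day drug exposure with a sulforhodamine B endpoint. Values are growth percent for each cell line.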

C/C(=C\C(=O)O[C@H]1[C@@H]2[C@H](C)CC[C@H]2[C@]2(C)O[C@@]1(C(C)C)C[C@H]2NC(=O)CO)c1ccccc1
growth at 10 µM [1]: 103%
growth at 10 µM [2]: 106%
growth at 10 µM [3]: 108%
growth at 10 µM (M14): 100%
growth at 10 µM (SK-MEL-5): 101%
growth at 10 µM [4]: 119%
growth at 10 µM (ACHN [5]): 27.9%
growth at 10 µM [6]: 83.1%
growth at 10 µM [7]: 119%
growth at 10 µM [8]: 73.5%
GI50 [9]: 25.7 µM
LC50 [9]: > 100 µM
TGI [9]: 81.3 µM
GI50 [10]: 21.9 µM
LC50 [10]: > 100 µM
TGI [10]: 81.3 µM
GI50 (NCI-H460): 38 µM
CC50 (NCI-H460): > 100 µM
TGI (NCI-H460): > 100 µM
GI50 [11]: 22.9 µM
CC50 [11]: > 100 µM
TGI [11]: 83.2 µM
GI50 [12]: 34.7 µM
LC50 [12]: > 100 µM
TGI [12]: > 100 µM
GI50 [13]: 32.4 µM
LC50 [13]: > 100 µM
TGI [13]: > 100 µM
GI50 [14]: 34.7 µM
LC50 [14]: > 100 µM
TGI [14]: > 100 µM
GI50 (KM12): 33.9 µM
LC50 (KM12): > 100 µM
TGI (KM12): > 100 µM
GI50 (SK-MEL-28): 45.7 µM
LC50 (SK-MEL-28): > 100 µM
TGI (SK-MEL-28): > 100 µM
GI50 [15]: 35.5 µM
LC50 (lethal concentration, 50% net cell kill) [15]: > 100 µM
TGI [15]: > 100 µM
GI50 [16]: 32.4 µM
LC50 [16]: > 100 µM
TGI [16]: 93.3 µM
GI50 (NCI/ADR-RES): 7.94 µM
LC50 (NCI/ADR-RES): > 100 µM
TGI (NCI/ADR-RES): 69.2 µM
GI50 (786-0): 33.9 µM
LC50 (786-0): > 100 µM
TGI (786-0): > 100 µM
LC50 (A498): 23.4 µM
GI50 (A498; read-out: GI50): 1.15 µM
GI50 (A498; read-out: pGI50 (converted)): 1.15 µM
TGI (A498): 4.27 µM
GI50 (ACHN [17]): 3.31 µM
LC50 (concentration killing 50% of cells) (ACHN [17]): > 100 µM
TGI (ACHN [17]): 16.2 µM
GI50 [18]: 3.02 µM
CC50 [18]: > 100 µM
TGI [18]: 12 µM
GI50 (K562): 31.6 µM
CC50 (K562; read-out: pLC50 (the source's name) (converted)): > 100 µM
TGI (K562; read-out: pTGI (converted)): > 100 µM
growth at 10 µM (NCI-H522): 92.5%

CC(C)[C@@]12C[C@@H](NC(=O)CO)[C@@](C)(O1)[C@@H]1CC[C@@H](C)[C@H]1[C@@H]2OC(=O)/C=C/c1ccccc1
growth at 10 µM [1]: 109%
growth at 10 µM [2]: 84.4%
growth at 10 µM [3]: 103%
growth at 10 µM (M14): 103%
growth at 10 µM (SK-MEL-5): 90.6%
growth at 10 µM [4]: 93%
growth at 10 µM (ACHN [5]): 8.01%
growth at 10 µM [6]: 77.5%
growth at 10 µM [7]: 110%
growth at 10 µM [8]: 63.3%
GI50 [9]: 15.8 µM
LC50 [9]: > 50.1 µM
TGI [9]: > 50.1 µM
GI50 [10]: 5.25 µM
LC50 [10]: > 50.1 µM
TGI [10]: 24 µM
GI50 (NCI-H460): 17 µM
CC50 (NCI-H460): > 50.1 µM
TGI (NCI-H460): > 50.1 µM
GI50 [11]: 10.7 µM
CC50 [11]: > 50.1 µM
TGI [11]: 26.3 µM
GI50 [12]: 15.8 µM
LC50 [12]: > 50.1 µM
TGI [12]: > 50.1 µM
GI50 [13]: 10.7 µM
LC50 [13]: > 50.1 µM
TGI [13]: 38 µM
GI50 [14]: 16.6 µM
LC50 [14]: > 50.1 µM
TGI [14]: > 50.1 µM
GI50 (KM12): 20 µM
LC50 (KM12): > 50.1 µM
TGI (KM12): > 50.1 µM
GI50 (SK-MEL-28): 20.9 µM
LC50 (SK-MEL-28): > 50.1 µM
TGI (SK-MEL-28): > 50.1 µM
GI50 [15]: 15.1 µM
LC50 (lethal concentration, 50% net cell kill) [15]: > 50.1 µM
TGI [15]: > 50.1 µM
GI50 [16]: 14.8 µM
LC50 [16]: > 50.1 µM
TGI [16]: 49 µM
GI50 (NCI/ADR-RES): 3.47 µM
LC50 (NCI/ADR-RES): > 50.1 µM
TGI (NCI/ADR-RES): > 50.1 µM
GI50 (786-0): 3.63 µM
LC50 (786-0): > 50.1 µM
TGI (786-0): 24 µM
LC50 (A498): 29.5 µM
GI50 (A498; read-out: GI50): 0.162 µM
GI50 (A498; read-out: pGI50 (converted)): 0.162 µM
TGI (A498): 2.45 µM
GI50 (ACHN [17]): 3.98 µM
LC50 (concentration killing 50% of cells) (ACHN [17]): > 50.1 µM
TGI (ACHN [17]): 35.5 µM
GI50 [18]: 6.17 µM
CC50 [18]: > 50.1 µM
TGI [18]: > 50.1 µM
growth at 10 µM [19]: 91.7%
growth at 10 µM (NCI-H522): 76.9%
